Published values of several laboratories.
Lines come from different studies, so protocols differ.
Target: Calcium/calmodulin-dependent protein kinase type II subunit delta (CAMK2D, Homo sapiens, UniProt Q13557)

CN(C)c1nccc(-c2cnc3ncccn23)n1 — remaining binding (binding; 1 µM): 100%
COc1cnc(Nc2cccc(S(N)(=O)=O)c2)nc1N1CCN(c2ccccc2)C(=O)C1 — remaining binding (binding; competition with immobilised ligand; 1 µM): 100%
O=c1nc(-c2ccccn2)sc2ccccc12 — remaining binding (cell-free assay; competition with immobilised ligand; 1 µM): 90%
F[C@@H]1CCN(c2nccc(-c3cnn4ncccc34)n2)C1 — remaining binding (binding; 1 µM): 100%
Cc1cnc(Nc2ccc(C(=O)N3CCC(N4CCCC4)CC3)cc2)nc1-c1cc2ccccc2s1 — remaining binding (binding; competition with immobilised ligand; 1 µM): 73%
N[C@@H]1CCN(c2nccc(-c3cnn4ncccc34)n2)C1 — remaining binding (binding; 1 µM): 100%
CCN1CCN(Cc2ccc(C(=O)Nc3ccc(C)c(Oc4ccc5c(c4)CC(=O)N5)c3)cc2C(F)(F)F)CC1 — remaining binding (binding; competition with immobilised ligand; 1 µM): 100%
O=C(c1ccc(Nc2ncc(Cl)c(-c3ccc(Cl)s3)n2)cc1)N1CCC(N2CCCC2)CC1 — remaining binding (binding; competition with immobilised ligand; 1 µM): 75%
COc1ccc2cc(OCC3(C(=O)O)CN(C(=O)c4ccc(F)cc4)C3)ccc2c1 — remaining binding (cell-free assay; competition with immobilised ligand; 1 µM): 100%
C[C@H]1CCN(c2nccc(-c3cnn4ncccc34)n2)C1 — remaining binding (binding; 1 µM): 94%
C[C@@H](c1ccc(-n2cnc3c(N)ncnc32)cc1)N1CCc2nn(C)c(Cc3ccccc3)c2C1=O — remaining binding (binding; competition with immobilised ligand; 0.1 µM): 93%
O=C(c1ccc(Nc2nccc(-c3cc4ccccc4s3)n2)cc1)N1CCC(N2CCCC2)CC1 — remaining binding (binding; competition with immobilised ligand; 1 µM): 81%
CNC(=O)c1ccc(Nc2ncc(C(F)(F)F)c(NCc3nccnc3N(C)S(C)(=O)=O)n2)cc1 — remaining binding (cell-free assay; competition with immobilised ligand; 0.1 µM): 83%
CNC(=O)[C@@H]1CC[C@@H](n2c(-c3ccc4cnccc4c3)nc3ccc(C(=O)NCc4cccc(C(N)=O)c4)cc32)C1 — remaining binding (binding; competition with immobilised ligand; 1 µM): 87%
CNC(=O)Nc1ccc2c(c1)CC[C@@]21OC(=O)N(CC(=O)N(Cc2ccc(F)cc2)[C@@H](C)C(F)(F)F)C1=O — remaining binding (cell-free assay; competition with immobilised ligand; 1 µM): 91%
Cc1cnn2ncc(-c3ccnc(N(C)C)n3)c2c1 — remaining binding (binding; 1 µM): 78%
Cn1nc(C(F)(F)F)cc1-c1cnc(N2CCc3cc(S(=O)(=O)Nc4c(F)cc(Cl)cc4F)cc(N4CCCC4=O)c32)nc1 — remaining binding (cell-free assay; competition with immobilised ligand; 1 µM): 99%
CN(C)c1nccc(-c2cnn3ncccc23)n1 — remaining binding (binding; 1 µM): 100%
CCS(=O)(=O)c1cc2cc(C[C@@](O)(CC(C)(C)c3ccc(F)cc3C(N)=O)C(F)(F)F)[nH]c2cn1 — remaining binding (cell-free assay; competition with immobilised ligand; 1 µM): 81%
CN(c1nccc(-c2cnn3ncccc23)n1)C1CC1 — remaining binding (binding; 1 µM): 100%
CS(=O)(=O)c1cc(C2(NC(=O)c3cncc4c3cnn4-c3ccc(F)cc3)CC2)ccn1 — remaining binding (cell-free assay; competition with immobilised ligand; 1 µM): 76%
O=C(NCC1CCOCC1)c1n[nH]cc1NC(=O)c1c(F)cccc1F — remaining binding (binding; competition with immobilised ligand; 1 µM): 89%
